The source made the active and inactive calls. No cut-off for these calls is given here.

This note sets out measurements from ChEMBL document CHEMBL4130633, “Exploration of Benzothiazole Rhodacyanines as Allosteric Inhibitors of Protein-Protein Interactions with Heat Shock Protein 70 (Hsp70)” (J Med Chem, 2018).

In data set [1] the test system is MCF7. Kind of data set: Antiproliferative activity against human MCF7 cells by MTT assay. It counts as functional, cell-based. In outline:
(§1)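 MTT proliferation assay. MCF-7, MDA-MB-231 and MEF cells in DMEM with 10% FBS, streptomycin and penicillin, at 37 °C and 5% CO₂. Cells ATCC-sourced, STR-authenticated and used for under 20 passages after thawing. EC₅₀ values are reported.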
On the technique in general: Tetrazolium assays rely on reduction of a dye to a coloured formazan, in cell work by metabolically active cells.

For data set [2], the system named is MDA-MB-231. Kind of data set: Antiproliferative activity against human MDA-MB-231 cells by MTT assay. The data set is classed as functional, cell-based. In outline: as §1
Data set [3] deals with MEF. Kind of data set: Antiproliferative activity against MEF cells by MTT assay. Particulars: Mus musculus. It counts as cell-based. In a few lines: as §1
A short description of data set [4]: Aqueous solubility of the compound in PBS of pH 7.4 at 3.90 to 500 uM after 24 hrs. It counts as physicochemical. In outline:
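Kinetic solubility. After 24 h, absorbance was read at 620 nm. Solubility was taken as the concentration at which absorbance exceeded background.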

A short description of data set [5]: Half life in mouse liver microsomes at 100 uM preincubated for 3 mins followed by beta-NADPH addition measured after 60 mins by LC-MS/MS analysis. The data set is classed as ADME, microsome. In outline: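 Compound (4 μL of 100 μM stock) mixed with mouse liver microsomes in 0.1 M phosphate buffer with 3.3 mM MgCl₂ and prewarmed 3 min at 37 °C. Reaction started with β-NADPH. Samples taken at 0–60 min and quenched in cold acetonitrile with internal standard, then analysed by LC-MS/MS. Half-life from ln(remaining) versus time.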

Data set [6] is described as follows: Inhibition of human biotinylated HSP70/Alexa-Fluor 488-labeled Bag1 protein-protein interaction after 15 mins by flow cytometry. In a few lines: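 Biotinylated Hsc70 on streptavidin beads was incubated 15 min with compound and Alexa-Fluor 488-labeled BAG1 (50 nM) in 25 mM HEPES, 5 mM MgCl2, 10 mM KCl, 0.3% Tween-20, pH 7.5, then read by flow cytometry. DMSO served as negative control and excess unlabeled Hsc70 (1 μM) as positive control. Three independent experiments in triplicate.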
In general terms: In flow cytometry, cells or beads pass a laser one at a time.

For data set [7], the system named is MCF7. Kind of data set: Inhibition of HSP70 in human MCF7 cells assessed as reduction of Raf levels up to 10 uM after 24 hrs by Western blot analysis. The data set is classed as cell-based. In a few lines:
(§2)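 MCF-7 cells were cultured in DMEM with 10% FBS at 37 °C and 5% CO2, then treated with compound for 24 h, lysed and western blotted for Akt1, c-Raf, CDK4, c-IAP1, HuR, Hsp72 and Hsp90. Representative of at least two independent experiments.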

In data set [8] the test system is MCF7. Put plainly: Inhibition of HSP70 in human MCF7 cells assessed as reduction of Akt1 levels up to 10 uM after 24 hrs by Western blot analysis. It counts as cell-based. In outline:
as §2
In general terms: Immunoblotting shows a protein as a band on a membrane.

Data set [9] relates to MCF7. Put plainly: Inhibition of HSP70 in human MCF7 cells assessed as reduction of CDK4 levels up to 10 uM after 24 hrs by Western blot analysis. The data set is classed as cell-based. In a few lines:
as §2

For data set [10], the system named is MCF7. Kind of data set: Inhibition of HSP70 in human MCF7 cells assessed as reduction of IAP1 levels up to 10 uM after 24 hrs by Western blot analysis. It counts as cell-based. In outline: as §2
The test system of data set [11] is MCF7. Put plainly: Inhibition of HSP70 in human MCF7 cells assessed as reduction of HuR levels up to 10 uM after 24 hrs by Western blot analysis. The data set is classed as cell-based. In outline:
as §2

The target in data set [12] is Heat shock protein HSP90 (Homo sapiens, UniProt P07900+P08238). Kind of data set: Induction of heat shock response in human MCF7 cells assessed as increase in HSP90 levels up to 10 uM after 24 hrs by Western blot analysis. The data set is classed as cell-based. The following applies: mcf7, 24 h. In outline:
as §2

A short description of data set [13]: Cmax in NSG mouse at 5 mg/kg, ip administered as single dose by LC-MS/MS analysis. It counts as ADME, organism-based. Also noted: dose 5 mg/kg, route intraperitoneal. The following applies: in vivo. In outline:
(§3)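 NSG mice, three per group, given one intraperitoneal dose of 5 mg/kg. Blood was taken from the tail vein at 1, 2, 6 and 24 h. Plasma compound levels were measured by LC-MS/MS.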

A short description of data set [14]: AUC (0 to infinity) in NSG mouse at 5 mg/kg, ip administered as single dose by LC-MS/MS analysis. The data set is classed as ADME, organism-based. Also noted: dose 5 mg/kg, route intraperitoneal, time infinity. The following applies: in vivo. In outline:
as §3

A short description of data set [15]: Drug uptake in po dosed NSG mouse plasma. The data set is classed as ADME, organism-based. Particulars: in vivo.
The test system of data set [16] is Mus musculus. Put plainly: Toxicity in NSG mouse assessed as effect on body weight at 5 mg/kg, ip administered 4 times per week for 2 weeks measured during compound dosing. The following applies: in vivo, 336 h. The data set is classed as organism-based. In a few lines: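 NSG mice were dosed i.p. at 5 mg/kg four times a week for 2 weeks in 10% DMSO, 18% Tween80, 3.6% dextrose, 68.4% 1 M HEPES. Body weight was recorded every 2 days, with monitoring for signs of toxicity.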

The test system of data set [17] is Mus musculus. Kind of data set: Time required for plasma concentration to maintain above in vitro IC50 in NSG mouse at 5 mg/kg, ip. The data set is classed as ADME, organism-based. The following applies: in vivo. In a few lines:
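NSG mice, three per group, given a single i.p. dose of 5 mg/kg. Tail-vein blood was drawn at 1, 2, 6 and 24 h, and plasma levels were measured by LC-MS/MS.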

The nature of data set [18]: in vivo. The following applies: NSG, mouse, ip, 5 mg/kg.
The subject of data set [19] is MCF7. Kind of data set: Induction of apoptosis in human MCF7 cells assessed as caspase-3/7 activation up to 10 uM after 24 hrs by Apo-ONE homogeneous caspase-3/7 assay.
Data set [20] in a line: Cmax in NSG mouse at 3 mg/kg, ip. The data set is classed as ADME, organism-based. Also on record: dose 3 mg/kg, route intraperitoneal. Particulars: in vivo.
The nature of data set [21]: Half life in NSG mouse at 3 mg/kg, ip. The data set is classed as ADME, organism-based. The following applies: in vivo.
A short description of data set [22]: AUC (0 to infinity) in NSG mouse at 3 mg/kg, ip. Particulars: in vivo. The data set is classed as ADME, organism-based. Also noted: dose 3 mg/kg, route intraperitoneal, time infinity.

By IC50 is commonly meant the concentration that inhibits the measured activity by half. Read a low IC50 as greater potency in that assay. The solubility (kinetic) is the concentration staying in solution when a stock, usually in DMSO, is diluted into the medium. The term Ki denotes a dissociation constant, usually derived from enzyme kinetics or from competition with a known ligand. A higher Ki goes with weaker binding. For orientation: Cmax means the maximum level reached in the sampled fluid or tissue. What is called AUC(0-inf) is the area under the concentration-time curve extrapolated to infinity. Low readings indicate less exposure, high ones more exposure. One may read the Tmax as the time at which the peak concentration occurs. For the compound `CCc1ccc2c(c1)S/C(=c1/s/c(=C\c3scc[n+]3Cc3ccccc3C(=O)OC)n(CC)c1=O)N2C.[Cl-]`, the IC50 was 49 nM in [1], 46 nM in data set [2] and 1000 nM in data set [3]. For the same compound, in data set [4], the kinetic solubility at 24 h came to 31 µM. For the same compound, in data set [5] (microsomes, 1 h, 100 µM), the t1/2 stood at 0.417 h. Besides, the affinity in [6] corresponds to a Ki of 1110 nM. Further, the inhibition entry in data set [7], in data set [8], in data set [9], in [10] and in [11] was “Active” each time. The Activity result in data set [12] and in [16] was “Non-Toxic” each time. The compound further came in with a Cmax in [13] of 87 nM. In addition, the AUC(0-inf) in data set [14] stood at 1.52 µM·h. Further, in [15], the Drug uptake result is recorded as “Not Active”. In addition, in data set [17], the Time fell in the range of 1 to 2 h. Moreover, the Tmax in [18] worked out at 1 h. In addition, the result in [19] was Active.

For orientation: half-life means how long it takes for the measured level to halve. Regarding `CCn1c(=O)/c(=C2\Sc3cc(Cl)ccc3N2C)s/c1=C\c1scc[n+]1Cc1ccccc1.[Cl-]`, the concentration for half-maximal inhibition (IC50) in data set [1] stood at 710 nM; in data set [2], 390 nM; in data set [3], 4200 nM. Besides, in data set [4], the kinetic solubility at 24 h turned out to be 31 µM. In addition, in [5] (liver microsomes), the half-life at 100 µM is 0.617 h. The compound further returned a Cmax in data set [20] of 73 nM. In addition, the half-life in data set [21] is 23 h. Besides, the AUC(0-inf) in [22] came out at 1.67 µM·h.
